Here are results for two molecules from ChEMBL document CHEMBL1125826, “Synthesis and biological activity of 5-amino- and 5-hydroxyquinolones, and the overwhelming influence of the remote N1-substituent in determining the structure-activity relationship” (1991).

Holding throughout (type): functional
The test system of assay [1] is Bacteria. Briefly: Antibacterial activity was determined against gram negative organism, Providencia rettgeri. M1771. As to conditions: Bacteria; read-out: MIC. The procedure, abridged:
(§1)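 MIC (µg/mL) by standard microtitration against a panel of 10 Gram-positive and Gram-negative organisms; values averaged from multiple experiments.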

Assay [2] has as its system Streptococcus pyogenes. As to the kind of experiment: The in vivo potency was determined in female charles river CD-1 mice infected with Streptococcus pyogenes after sc administration. As to conditions: Streptococcus pyogenes, sc; read-out: PD50. Put shortly: (§2)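 Acute lethal systemic infection in female CD-1 mice, 16 mice per route; single subcutaneous dose given at the time of challenge; median protective dose (PD50, mg/kg) determined.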

The subject of a further assay is Enterococcus faecalis. As to the kind of experiment: Antibacterial activity was determined against gram positive organism, Streptococcus faecalis MGH-2. As to conditions: Enterococcus faecalis; read-out: MIC. Put shortly:
as §1

In another assay the test system is Enterobacter cloacae. As to the kind of experiment: Antibacterial activity was determined against gram negative organism, Enterobacter cloacae MA2646. As to conditions: Enterobacter cloacae; read-out: MIC.
Assay [3] relates to Escherichia coli. As to the kind of experiment: The in vivo potency was determined in female charles river CD-1 mice infected with Escherichia coli after sc administration. As to conditions: Escherichia coli, sc; read-out: PD50. The procedure, abridged: as §2
The next assay relates to Pseudomonas aeruginosa. Briefly: Antibacterial activity was determined against gram negative organism, Pseudomonas aeruginosa UI-18. The following applies: Pseudomonas aeruginosa; read-out: MIC. Put shortly:
as §1

Assay [4] relates to Streptococcus pneumoniae. Briefly: (§3) Antibacterial activity was determined against gram positive organism, Streptococcus pneumoniae SV-1. The following applies: Streptococcus pneumoniae; read-out: MIC. The procedure, abridged: as §1
Assay [5] relates to Streptococcus pneumoniae. As to the kind of experiment: The in vivo potency was determined in female charles river CD-1 mice infected with Streptococcus pneumoniae after peroral administration. As to conditions: Streptococcus pneumoniae, po; read-out: PD50. The procedure, abridged: (§4)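 Acute lethal systemic infection in female CD-1 mice, 16 mice per route; single dose given orally by gavage at the time of challenge; median protective dose (PD50, mg/kg) determined.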

Assay [6] deals with Staphylococcus aureus. As to the kind of experiment: (§5) Antibacterial activity was determined against gram positive organism, Staphylococcus aureus UC76. The following applies: Staphylococcus aureus; read-out: MIC. Put shortly:
as §1

The test system of assay [7] is Streptococcus pneumoniae. As to the kind of experiment: The in vivo potency was determined in female charles river CD-1 mice infected with Streptococcus pneumoniae after sc administration. The following applies: Streptococcus pneumoniae, sc; read-out: PD50. The procedure, abridged:
as §2

Assay [8] relates to Escherichia coli. As to the kind of experiment: Antibacterial activity was determined against gram negative organism, Escherichia coli vogel. The following applies: Escherichia coli; read-out: MIC. Put shortly: as §1
The test system of assay [9] is Bacteria. As to the kind of experiment: MIC ratio measured as the mean MICs of gram-negative. Put shortly: (§6)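 Geometric mean of the microtitration MICs (µg/mL) over the Gram-negative organisms, and separately over the Gram-positive organisms, of the 10-strain panel; individual MICs averaged from multiple experiments.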
The subject of assay [10] is Streptococcus pyogenes. As to the kind of experiment: Antibacterial activity was determined against gram positive organism, Streptococcus pyogenes C203. As to conditions: Streptococcus pyogenes; read-out: MIC. The procedure, abridged:
as §1

In assay [11] the target is T1, DNA gyrase (Escherichia coli) (UniProt P0AES6+P0AES4). Briefly: Minimum inhibitory concentration against Escherichia coli DNA-gyrase in supercoiling assay.
The subject of assay [12] is Escherichia coli. As to the kind of experiment: The in vivo potency was determined in female charles river CD-1 mice infected with Escherichia coli after peroral administration. The following applies: Escherichia coli, po; read-out: PD50. The procedure, abridged:
as §4

Assay [13] deals with Bacteria. Briefly: MIC ratio measured as the mean MICs of gram-positive values. Put shortly: as §6
In assay [14] the test system is Staphylococcus aureus. As to the kind of experiment: (§7) Antibacterial activity was determined against gram positive organism, Staphylococcus aureus H228. The following applies: Staphylococcus aureus; read-out: MIC. The procedure, abridged: as §1
For the next assay, the system named is Klebsiella pneumoniae. Briefly: Antibacterial activity was determined against gram negative organism, Klebsiella pneumoniae MGH-2. As to conditions: Klebsiella pneumoniae; read-out: MIC. The procedure, abridged:
as §1

The subject of assay [15] is Streptococcus pyogenes. As to the kind of experiment: The in vivo potency was determined in female charles river CD-1 mice infected with Streptococcus pyogenes after peroral administration. As to conditions: Streptococcus pyogenes, po; read-out: PD50. The procedure, abridged: as §4
The subject of assay [16] is Streptococcus pneumoniae. Described as §3. Put shortly: (§8)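 Broth microtitration MIC against a panel of 10 Gram-positive and Gram-negative organisms; MIC in µg/mL, averaged over multiple experiments.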
Assay [17] deals with Staphylococcus aureus. The assay is described as §5. The procedure, abridged:
as §8

Assay [18] in a line: MIC ratio measured as the mean MICs of gram-negative bacteria. The procedure, abridged: as §6
For assay [19], the target named is T1, DNA gyrase (Escherichia coli). As to the kind of experiment: Minimum inhibitory concentration against Escherichia coli DNA-gyrase supercoiling assay.
A short description of assay [20]: MIC ratio measured as the mean MICs of gram-positive bacteria. Put shortly: as §6
Assay [21] deals with Staphylococcus aureus. The description is as §7. Put shortly: as §8

Values after ≈ are worked out from the molar mass of the structure shown.

With `NC1CCN(c2c(F)c(O)c3c(=O)c(C(=O)O)cn(C4CC4)c3c2F)C1` (configuration not stated), the MIC in the assay with Bacteria [1] stood at 0.05 µg/mL (≈ 0.137 µM); in the assay on Enterococcus faecalis, 0.1 µg/mL (≈ 0.274 µM); in the assay on Enterobacter cloacae, 0.013 µg/mL (≈ 0.0356 µM); in the assay with Pseudomonas aeruginosa it was 0.2 µg/mL (≈ 0.547 µM); in the assay with Streptococcus pneumoniae [4] it was 0.05 µg/mL (≈ 0.137 µM); in the assay with Staphylococcus aureus [6], 0.025 µg/mL (≈ 0.0684 µM). The MIC stood at 0.013 µg/mL (≈ 0.0356 µM) in the assay on Escherichia coli [8]; 0.05 µg/mL (≈ 0.137 µM) in the assay on Streptococcus pyogenes [10]; 0.5 µg/mL (≈ 1.37 µM) in assay [11]; 0.1 µg/mL (≈ 0.274 µM) in the assay on Staphylococcus aureus [14]; 0.025 µg/mL (≈ 0.0684 µM) in the assay with Klebsiella pneumoniae. Moreover, the ED50 is 11 mg/kg in the assay with Streptococcus pyogenes [2]; 0.5 mg/kg in the assay on Escherichia coli [3]; 107 mg/kg in the assay on Streptococcus pneumoniae [5]; 18 mg/kg in the assay with Streptococcus pneumoniae [7]; 2 mg/kg in the assay on Escherichia coli [12]; 90 mg/kg in the assay with Streptococcus pyogenes [15]. The results for the Ratio with Bacteria [9] and in the assay on Bacteria [13] were 0.034 and 0.057, respectively.

Take `CC1CN(c2cc3c(c(N)c2F)c(=O)c(C(=O)O)cn3-c2ccc(F)cc2F)CCN1` (configuration not stated): the MIC in the assay on Bacteria [1] was found to be 0.4 µg/mL (≈ 0.925 µM); with Enterococcus faecalis, 0.4 µg/mL (≈ 0.925 µM); in the assay with Enterobacter cloacae it was 0.2 µg/mL (≈ 0.463 µM); in the assay on Pseudomonas aeruginosa, 1.6 µg/mL (≈ 3.7 µM); against Streptococcus pneumoniae [16] it was 0.2 µg/mL (≈ 0.463 µM); with Staphylococcus aureus [17], 0.05 µg/mL (≈ 0.116 µM). Also, the MIC came out at 0.1 µg/mL (≈ 0.231 µM) in the assay on Escherichia coli [8]; 0.4 µg/mL (≈ 0.925 µM) in the assay on Streptococcus pyogenes [10]; 2.5 µg/mL (≈ 5.78 µM) in assay [19]; 0.2 µg/mL (≈ 0.463 µM) with Klebsiella pneumoniae; 0.2 µg/mL (≈ 0.463 µM) against Staphylococcus aureus [21]. For the same molecule, the Ratio is 0.3 in assay [18] and 0.2 in [20].
